Measurements from ChEMBL document CHEMBL1134852, “A new class of potent nonpeptide luteinizing hormone-releasing hormone (LHRH) antagonists: design and synthesis of 2-phenylimidazo[1,2-a]pyrimidin-5-ones” (Bioorg Med Chem Lett, 2002).

These compounds were tested against T1, Gonadotropin-releasing hormone receptor (Homo sapiens, UniProt P30968) (assay: In vitro inhibition of specific [125I]leuprorelin binding to the cloned human LHRH receptor expressed in chinese hamster ovary cells).
T1 sequence (P30968 whole entry): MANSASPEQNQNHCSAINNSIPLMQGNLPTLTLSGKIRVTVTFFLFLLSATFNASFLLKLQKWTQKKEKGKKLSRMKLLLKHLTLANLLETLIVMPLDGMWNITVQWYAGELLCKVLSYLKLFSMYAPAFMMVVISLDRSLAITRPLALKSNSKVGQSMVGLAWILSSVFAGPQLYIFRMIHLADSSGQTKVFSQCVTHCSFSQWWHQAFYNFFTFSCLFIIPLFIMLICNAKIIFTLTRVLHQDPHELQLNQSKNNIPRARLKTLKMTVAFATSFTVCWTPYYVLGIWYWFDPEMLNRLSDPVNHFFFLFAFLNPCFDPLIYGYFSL
Assay type: cell-based, CHO
How it was run: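 Membranes from CHO cells expressing the receptor (0.2 mg/mL) incubated with [125I][Tyr5]leuprorelin (0.12–0.15 nM) and varied test compound, 60 min at 25 °C, Tris 25 mM/EDTA/0.1% BSA/protease inhibitors buffer, pH 7.5. Stopped with ice-cold buffer, filtered on PEI-coated glass fibre, radioactivity counted. Nonspecific binding with […] unlabeled leuprorelin; IC50 from pseudo-Hill fit.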

Compound | IC50 [nM]
CCOC(=O)c1cn(Cc2c(F)cccc2F)c2nc(-c3ccc(NC(=O)C4CC4)cc3)c(CN(C)Cc3ccccc3)n2c1=O | 5
CONC(=O)Nc1ccc(-c2nc3n(Cc4c(F)cccc4F)cc(C(=O)OC(C)C)c(=O)n3c2CN(C)Cc2ccccc2)cc1 | 0.4
C=CC(=O)Nc1ccc(-c2nc3n(Cc4c(F)cccc4F)cc(C(=O)OCC)c(=O)n3c2CN(C)Cc2ccccc2)cc1 | 3
CCOC(=O)c1cn(Cc2c(F)cccc2F)c2nc(-c3ccc(NC(=O)c4ccccc4)cc3)c(CN(C)Cc3ccccc3)n2c1=O | 20
CCNC(=O)Nc1ccc(-c2nc3n(Cc4c(F)cccc4F)cc(C(=O)OC(C)C)c(=O)n3c2CN(C)Cc2ccccc2)cc1 | 0.3
CCOC(=O)c1cn(Cc2c(F)cccc2F)c2nc(-c3ccc(NC(=O)c4ccoc4)cc3)c(CN(C)Cc3ccccc3)n2c1=O | 3
CCOC(=O)c1cn(Cc2c(F)cccc2F)c2nc(-c3ccc(NC(=O)CC)cc3)c(CN(C)Cc3ccccc3)n2c1=O | 10
CCOC(=O)c1cn(Cc2c(F)cccc2F)c2nc(-c3ccc(NC(=O)NOC)cc3)c(CN(C)Cc3ccccc3)n2c1=O | 0.7
CCOC(=O)c1cn(Cc2c(F)cccc2F)c2nc(-c3ccc(NC(=O)C(C)C)cc3)c(CN(C)Cc3ccccc3)n2c1=O | 30
CCOC(=O)c1cn(Cc2c(F)cccc2F)c2nc(-c3ccc(NC(=O)c4ccsc4)cc3)c(CN(C)Cc3ccccc3)n2c1=O | 7
